# PvdQ inh: P. aeruginosa PvdQ acylase inhibition; purified PvdQ acylase, fluorescence plate reader; inhibition, % at 10 µM; hit rate 0.063% among 340,000; in the data active = inhibition above about 30%, passing the limit was not always enough;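 also: 0% = vehicle neutral wells and 100% = reference inhibitor wells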
# Yeast superoxide: lowers age-related superoxide in aged yeast cells; S. cerevisiae aged cells, superoxide DHE fluorescence; active compounds read low; superoxide response (% of plate mean), % at 10 µM; hit rate 0.18% among 330,000; AID 2690;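 active = superoxide response under a set limit, about three screen SD below normal, cut at about 65% in these data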;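 also: yeast aged for seven days with compound at 30 °C before DHE staining; 100% = average MFI of all compound-treated wells on the plate with controls excluded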
# VIM-2 inhibitor: blocks Pseudomonas aeruginosa VIM-2 metallo-beta-lactamase; purified VIM-2, nitrocefin hydrolysis, epi-absorbance fluorescence; inhibition, % at 5.6 µM; hit rate 0.89% among 290,000; AID 1527;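 active = inhibition above the mean of all tested compounds plus 3 SD, cutoff set per screening run, cut at about 7.5% in these data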;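 also: red hydrolysis product quenches plate fluorescence so inhibitors raise well fluorescence; 0% = enzyme with DMSO and 100% = DMSO without enzyme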
# IMP-1 inh: inhibitors of Pseudomonas aeruginosa IMP-1 metallo-beta-lactamase; purified IMP-1, nitrocefin hydrolysis, epi-absorbance fluorescence; inhibition, % at 5.6 µM; hit rate 0.45% among 290,000;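 active = inhibition above the mean plus 3 SD of all compounds in the same screening run, cut at about 4.5% in these data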;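 also: 0% = IMP-1 with DMSO and 100% = DMSO wells lacking enzyme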
#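 Assay system: purified recombinant IMP-1 beta-lactamase. Input: IMP-1 0.2 nM before substrate addition. Buffer or medium: Zinc- and detergent-supplemented HEPES buffer, pH 7.1. Schedule: 25 °C, 15 min preincubation, 25 min reaction. Signal: Epi-absorbance fluorescence, 480 nm excitation, 530 nm emission. Evaluation: percent inhibition from optical density relative to buffer-blank wells.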
# PHOSPHO1 inh: blocks human PHOSPHO1 phosphatase activity. Q8TCT1. recombinant PHOSPHO1, absorbance phosphatase assay. inhibition, % at 13.3 µM. hit rate 1.1% among 290,000. AID 1565; in the data active = inhibition above about 60%
# Target sequence (Q8TCT1 whole entry, looked up): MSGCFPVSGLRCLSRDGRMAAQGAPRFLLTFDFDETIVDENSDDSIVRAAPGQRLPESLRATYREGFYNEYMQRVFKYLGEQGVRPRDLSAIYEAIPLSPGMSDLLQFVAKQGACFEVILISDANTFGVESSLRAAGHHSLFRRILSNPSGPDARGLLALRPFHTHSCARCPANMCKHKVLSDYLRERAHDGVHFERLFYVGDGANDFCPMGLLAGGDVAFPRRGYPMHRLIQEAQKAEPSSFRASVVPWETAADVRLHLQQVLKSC
# Active calls of the source: *; . = no result shown. This is a sample that favours compounds with a hit; in the whole collection about 2.2% have one here.
SMILES,PvdQ inh,Yeast superoxide,VIM-2 inhibitor,IMP-1 inh,PHOSPHO1 inh
COc1ccc(CC(=O)NNC(=O)Cc2ccc(OC)cc2)cc1,.,91,-1,2,29
Cc1ccc(-c2n[nH]c(=S)n2C)cc1,-8,.,6,0,94*
COc1ccccc1Oc1ccc2c(c1)C(=O)N(c1ccc(Br)c3cccnc13)C2=O,-1,110,-1,4.9*,10
O=c1nc2s/c(=C\c3ccc(-c4ccccc4[N+](=O)[O-])o3)c(=O)n2nc1-c1ccccc1,-14,.,-5,-1,74*
NS(=O)(=O)c1ccc(NC(=S)NC(=O)c2ccc(-c3ccccc3)cc2)cc1,-7,111,0,5.5*,0
Nc1c(/C=C2/C=CC(=O)C(O)=C2)c(=O)nc2sc(CC(=O)N3CCCC3)nn12,-7,82,1,-1,40
O=C(Nc1ccccc1N1CCCC1)c1cccc(F)c1,-17,101,-2,-3,.
O=C(CCc1ccccc1)NNC(=S)NC(=O)c1ccc(Cl)cc1,.,136,-3,-4,95*
O=C(Nc1nnc(SCC(=O)N2CCOCC2)s1)c1ccccc1Cl,-2,104,1,-3,66*
CCc1cc(=O)oc2c(C)c(OC(C)C(=O)NCCCN3CCOCC3)ccc12 (stereo not drawn),-10,92,4,-2,45
CCCc1cc(C(=O)NNC(=S)NC(C)c2ccccc2)cs1 (stereo not drawn),-11,94,-3,-3,83*
CCOC(=O)C1=C(C)Nc2nc3ccccc3n2C1c1ccc(O)cc1 (stereo not drawn),-6,97,-4,29*,24
CCCCCn1c(=N)c(S(=O)(=O)c2ccc(Cl)cc2)cc2c(=O)n3cccc(C)c3nc21,7,101,1,-4,31
Cn1c(OCc2cccnc2)nc2c1c(=O)n(Cc1ccccc1)c(=O)n2C,-14,99,8.7*,-2,27
O=C(OCC(=O)N1CCCC1=O)c1nc(Cl)c(Cl)c(Cl)c1Cl,-11,88,6,-2,43
NC(=O)CC1Nc2cccc3cccc(c23)NC1=O (stereo not drawn),8,104,8.1*,9.1*,6
Cn1ccnc1SCC(=O)NC1CCCCC1,-10,105,2,0,62*
CCOC(=O)N1CCc2c(sc3c2C(=O)NC(c2ccccc2)N3)C1 (stereo not drawn),-17,120,-3,4,66*
CCOC(=O)c1c(C)oc2c1c(C(c1cccnc1)N1CCOCC1)c(O)c1ccccc12 (stereo not drawn),-19,75,2,0,79*
Cc1cc(C)c2c(N)c(C(=O)C(C)(C)C)sc2n1,-3,88,2,1,48
COc1ccc(-c2n[nH]c(=S)n2N)c(OC)c1,7,115,0,-5,44
CN(C)c1ccc(/C=C/c2ccncc2)cc1,-16,.,7,6.3*,10
c1ccc(-c2nn3c(C4COc5ccccc5O4)nnc3s2)cc1 (stereo not drawn),.,.,0,-4,.
Cc1ccc(NC(=S)NNC(=O)c2c(Cl)c(C)nn2C)cc1,-7,77,-7,-3,68*
CCOCCCNC(=O)c1cc2c(=O)n3cccc(C)c3nc2n1C,-3,98,.,.,15
SMILES,PvdQ inh,Yeast superoxide,VIM-2 inhibitor,IMP-1 inh,PHOSPHO1 inh
Cc1ccc(Sc2ncccc2COC(=O)NC(C)C)cc1,-20,99,0,-2,40
O=C(O)C(c1ccccc1)C1(O)CC2CCC1C2 (stereo not drawn),-23,.,.,.,.
COC(=O)c1ccc(CSc2nc3ccccc3s2)o1,2,118,-6,-7,38
O=c1cc(-c2ccccc2)[nH]n1-c1ccc([N+](=O)[O-])cc1,-14,120,-2,-1,-36
C=CCNC(=O)/C(C#N)=C\c1cc(Cl)c(OCC)c(OC)c1,-4,63*,-3,-3,-17
CC1=C(C(=O)Nc2ccccc2C)C(c2ccccc2)NC(=O)N1 (stereo not drawn),-16,100,0,4.5*,-11
CCOc1ccc(N=c2scc(-c3ccccc3)n2CCO)cc1,-1,103,-4,-1,98*
Cc1nn(C(C)C(=O)NNC(=S)Nc2ccc(Cl)cc2)c(C)c1[N+](=O)[O-] (stereo not drawn),-10,89,-1,-2,94*
COc1cccc(-c2nn(C)c3sc(C(=O)NCc4ccc(C)o4)cc23)c1,-11,92,-1,4.7*,-36
O=CN(Cc1nc2ccccc2[nH]1)c1ccc(C(=O)O)cc1,-8,.,.,.,.
CC(=O)N1N=C(c2cccc(Cl)c2)OC1c1ccc(C(C)C)cc1 (stereo not drawn),-9,93,-6,-2,2
CCCCCOc1ccc(Br)cc1CSC(=N)N,-42,.,-1,-4,7
CCC(C)C(=O)Nc1nc(C)c(-c2csc(Nc3ccc(Cl)cc3)n2)s1 (stereo not drawn),-5,.,-3,-1,-6
CCOC(=O)CSc1nc2c(c(=O)[nH]c(=O)n2C)n1C/C=C(/C)Cl,-2,85,-2,-3,81*
O=C(COC(=O)c1nc(Cl)ccc1Cl)NNC(=O)c1cccs1,-8,113,.,.,.
CCOC(=O)c1ccc(N=Cc2cnc(N)nc2N)cc1,1,.,.,.,.
COc1ccc(OCC(O)CNC(=O)Nc2cccc3ccccc23)cc1 (stereo not drawn),-11,99,-4,-1,-1
CCOC(=O)C1CCN(C(=O)c2cc3c(=O)n4ccccc4nc3s2)CC1,-8,105,1,-3,27
N#Cc1c(NC(=O)CSc2nnnn2C2CCCCC2)sc2c1CCCC2,-22,95,2,1,4
COc1cccc2c1cc1c(=O)n(CC(=O)NCCCN3CCCCC3)nc(C)n12,-12,88,9.2*,-2,42
CC12CCC(O)CC1=CCC1C2CCC2(C)C3=NN=CC3CC12 (stereo not drawn),-8,.,.,.,.
COc1ccc2cc3c(N)c(C(=O)N4CCCC4)sc3nc2c1,.,88,-5,-7,-16
CC(C)(C)C1CCc2c(sc(NC(=O)c3cc(C4CC4)on3)c2C#N)C1 (stereo not drawn),-2,111,-5,4.9*,4
Cc1cccc(-c2nnc(SCc3ccc(C#N)cc3)n2Cc2ccco2)c1,-8,123,-1,-2,64*
NCc1cc2c3c(c1)CCCN3CCC2,-3,109,9.0*,-2,11
O=C(C1=NN[C@@H]2C(=O)N(c3cccc(F)c3)C(=O)[C@H]12)C(c1ccccc1)c1ccccc1,-4,113,-3,5.2*,1
CCCS(=O)(=O)N1CCCC(C(=O)NCC2CCCO2)C1 (stereo not drawn),-13,89,-4,4.9*,27
O=C(CSc1nnnn1-c1ccc(F)cc1)Nc1nc2ccccc2s1,-7,99,-2,4.7*,30
COc1ccc(S(N)(=O)=O)cc1C(=O)NCCCN1CCN(c2cccc(Cl)c2)CC1,-5,102,0,-1,66*
Cc1cc(=O)oc2c3c(cc(OCC(=O)NC(Cc4ccc(Cl)cc4)C(=O)O)c12)OC(C)(C)CC3 (stereo not drawn),-4,100,7,-2,24
